From ChEMBL document CHEMBL1153713, “Effect of chirality of small molecule organofluorine inhibitors of amyloid self-assembly on inhibitor potency” (Bioorg Med Chem Lett, 2009)
Active and inactive are the calls of the source. The calls are words filed in the database; no cut-off is given here.

Legend:
[1] = Inhibition of amyloid beta (1 to 40) after 140 hrs by thioflavin-T assay
How it was run: (§1)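 Synthetic Aβ1-40 dissolved in 100 mM NaOH (40 mg/ml), diluted to 100 μM final in 10 mM HEPES, 100 mM NaCl, 0.02% NaN3, pH 7.4; inhibitor added from DMSO at inhibitor/Aβ = 10. Incubated at 37°C, 77 rpm shaking, up to 140 h. Aliquots into 5 μM ThT in glycine-NaOH pH 8.5; ex 430/em 484 nm, 0 h background subtracted, normalized to inhibitor-free control.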

[2] = Inhibition of amyloid beta (1 to 40) after 94 hrs by thioflavin-T assay relative to control; how it was run: as §1
[3] = Inhibition of amyloid beta (1 to 40) fibrillation by atomic force microscopy
How it was run: (§2)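 Aβ1-40 (100 μM in HEPES/NaCl/NaN3, pH 7.4) incubated with inhibitor (DMSO stock, 10:1 inhibitor:peptide) at 37°C with gentle shaking. Aliquots diluted in the same HEPES buffer, 2-5 μL spotted on freshly cleaved mica. Imaged by non-contact AFM over 10 μm2 scans and compared with inhibitor-free control.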

[4] = Inhibition of amyloid beta (1 to 40) fibrillation by atomic force microscopy relative to control; details: concentration not given here; how it was run: as §2

With `CCOC(=O)[C@@](O)(c1c[nH]c2ccc(Br)cc12)C(F)(F)F` as the compound, how does the Activity [1] read?
Its Activity is “Active”.

What about the Activity [2] of the same compound?
Its Activity is “Active”.

What about the Activity [3] of the same compound?
Its Activity is “Active”.

Which results are given for `CCOC(=O)[C@@](O)(c1c[nH]c2ccc(I)cc12)C(F)(F)F`?
Activity [1]: Active; Activity [2]: Active; Activity [3]: Active

Which Activity [1] does the source give for `CCOC(=O)[C@@](O)(c1c[nH]c2ccc(Cl)cc12)C(F)(F)F` here?
Its Activity is “Active”.

What about the inhibition [4] of the same compound?
Its inhibition is 60%.

And the Activity [2]?
The Activity was “Active”.

And the Activity [3]?
Its Activity is “Active”.

Which results are given for `CCOC(=O)[C@](O)(c1c[nH]c2ccc(Cl)cc12)C(F)(F)F`?
Activity [1]: Active; inhibition [4]: 60%; Activity [2]: Active; Activity [3]: Active

Which Activity [1] does the source give for `CCOC(=O)[C@](O)(c1c[nH]c2ccc(I)cc12)C(F)(F)F` here?
The Activity was “Active”.

And the Activity [2]?
The Activity was “Active”.

What about the Activity [3] of the same compound?
Its Activity is “Active”.

With `CCOC(=O)[C@](O)(c1c[nH]c2ccc(Br)cc12)C(F)(F)F` as the compound, how does the Activity [1] read?
Its Activity is “Active”.

And the inhibition [4]?
Its inhibition is 60%.

And the Activity [2]?
Its Activity is “Active”.

And the Activity [3]?
Its Activity is “Active”.
